The source of these data is ChEMBL document CHEMBL1123127, “Comparison of the hypolipidemic activity of cyclic vs. acyclic imides” (1985).

In assay [1] the test system is Mus musculus. Briefly: Reduction in serum cholesterol in CF1 mice on day 9 following 20 mg/kg i.p. o.d. for 16 days. The assay is classed as functional. As to conditions: ip, route intraperitoneal. The procedure, abridged: (§1)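 Mice dosed at 20 mg/kg per day for 16 days. On days 9 and 16, blood was taken by tail-vein bleeding into nonheparinized microcapillary tubes and spun for 3 min to give serum. Serum cholesterol was measured by a modified Liebermann–Burchard reaction.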

Assay [2] relates to Mus musculus. Description: Reduction in serum triglyceride in CF1 mice on day 14 following 20 mg/kg i.p. o.d. for 16 days. The conditions noted are these: ip.
The test system of assay [3] is Mus musculus. Description: Reduction in serum cholesterol in CF1 mice on day 16 following 20 mg/kg i.p. o.d. for 16 days. The class given is functional. As to conditions: ip, 384 h, route intraperitoneal. The method in brief: as §1

A word on the inhibition in vivo: it is the percentage by which the read-out fell short of the control. A high value points to a response far below the control. In the case of `CCOC(=O)CCN(C(C)=O)C(C)=O`, the values for the inhibition in vivo at 20 mg/kg in assay [1] and in assay [3] were 11% and 25%, respectively. This compound had a serum triglyceride % inhibition at 20 mg/kg in assay [2] of 11%.

On to `CC(=O)N(CCC(=O)O)C(C)=O`, for which the inhibition in vivo at 20 mg/kg was 20% in assay [1] and 21% in assay [3]. Besides, in assay [2], the serum triglyceride % inhibition at 20 mg/kg turned out to be 21%.

Regarding `CC(=O)CCN(C(C)=O)C(C)=O`, the inhibition in vivo at 20 mg/kg in assay [1] came out at 14%; in assay [3] it was 30%. The same compound gave a serum triglyceride % inhibition at 20 mg/kg in assay [2] of 20%.

As for `O=C(O)CCN1C(=O)CCC1=O`, the inhibition in vivo at 20 mg/kg stood at 32% in assay [1] and 39% in assay [3]. In assay [2], this compound displayed a serum triglyceride % inhibition at 20 mg/kg of 44%.

For `CC(=O)CCn1c(=O)c2ccccc2c2ccccc2c1=O`, the inhibition in vivo at 20 mg/kg in assay [1] and in assay [3] was 23% each time. Moreover, the serum triglyceride % inhibition at 20 mg/kg in assay [2] is 10%.

On to `CCCCN1C(=O)CCC1=O`, for which the inhibition in vivo at 20 mg/kg in assay [1] came out at 0%; in assay [3], 15%. In addition, the serum triglyceride % inhibition at 20 mg/kg in assay [2] was determined as 35%.

For the compound `CC(=O)CCN(C(=O)c1ccccc1)C(=O)c1ccccc1`, the inhibition in vivo at 20 mg/kg is 23% in assay [1] and 26% in assay [3]. In assay [2], this compound came in with a serum triglyceride % inhibition at 20 mg/kg of 39%.

Consider `CCOC(=O)CCN1C(=O)CCC1=O`, for which the inhibition in vivo at 20 mg/kg in assay [1] turned out to be 11%; in assay [3] it was 23%. In assay [2], this compound returned a serum triglyceride % inhibition at 20 mg/kg of 23%.

For `O=C(NC(=O)c1ccccc1)c1ccccc1`, the inhibition in vivo at 20 mg/kg in assay [1] came out at 14%; in assay [3], 35%. The same compound gave a serum triglyceride % inhibition at 20 mg/kg in assay [2] of 7%.

Take `CCCCn1c(=O)c2ccccc2c2ccccc2c1=O`: the inhibition in vivo at 20 mg/kg came to 22% in assay [1] and 23% in assay [3]. The compound also had a serum triglyceride % inhibition at 20 mg/kg in assay [2] of 48%.

Take `O=c1[nH]c(=O)c2ccccc2c2ccccc12`: the inhibition in vivo at 20 mg/kg was 19% in assay [1] and 18% in assay [3]. Moreover, in assay [2], the serum triglyceride % inhibition at 20 mg/kg is 19%.

With `O=C(O)CCn1c(=O)c2ccccc2c2ccccc2c1=O`, the inhibition in vivo at 20 mg/kg was determined as 12% in assay [1] and 16% in assay [3]. Further, in assay [2], the serum triglyceride % inhibition at 20 mg/kg was 25%.

For `CCCCN(C(C)=O)C(C)=O`, the inhibition in vivo at 20 mg/kg in assay [1] amounted to 11%; in assay [3] it was 20%. In assay [2], the serum triglyceride % inhibition at 20 mg/kg amounted to 0%.

Turning to `CCCCN(C(=O)c1ccccc1)C(=O)c1ccccc1`, the inhibition in vivo at 20 mg/kg in assay [1] was 23%; in assay [3], 19%. In assay [2], this compound showed a serum triglyceride % inhibition at 20 mg/kg of 30%.

Turning to `CC(=O)CCN1C(=O)CCC1=O`, the inhibition in vivo at 20 mg/kg is 12% in assay [1] and 10% in assay [3]. In assay [2], the serum triglyceride % inhibition at 20 mg/kg stood at 25%.

For `CCOC(=O)C(C)(C)Oc1ccc(Cl)cc1` [CLOFIBRATE], the inhibition in vivo at 20 mg/kg in assay [1] came out at 12%; in assay [3], 13%. For the same compound, in assay [2], the serum triglyceride % inhibition at 20 mg/kg was found to be 25%.

Consider `CC(=O)NC(C)=O` [DIACETAMIDE], for which the inhibition in vivo at 20 mg/kg in assay [1] was 4%; in assay [3] it was 18%. Further, in assay [2], the serum triglyceride % inhibition at 20 mg/kg was found to be 2%.

Turning to `O=C1NC(=O)c2ccccc21` [PHTHALIMIDE], the inhibition in vivo at 20 mg/kg in assay [1] came out at 37%; in assay [3], 43%. Also, in assay [2], the serum triglyceride % inhibition at 20 mg/kg was determined as 56%.

In the case of `O=C1CCC(=O)N1` [SUCCINIMIDE], the inhibition in vivo at 20 mg/kg came out at 2% in assay [1] and 27% in assay [3]. In addition, the serum triglyceride % inhibition at 20 mg/kg in assay [2] stood at 32%.
